In the library only some 1.4% were active in any assay of this set; here they are far more common.
CAL PDZ FP-1 – inhibitors of human CAL PDZ peptide binding | purified CAL PDZ, TMR-peptide fluorescence polarization, 1 h | Q9HD26 | inhibition, % at 24.9 µM | actives 0.92% (n = 300,000);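 active means mean inhibition of at least 30% with at least half of replicates also reaching 30%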;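 further: 0% = DMSO neutral control and 100% = excess unlabeled competitor peptide PRC23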
CAL PDZ FP-2 – inhibitors of human CAL PDZ peptide binding. actives 0.02% (n = 330,000). purified CAL PDZ, TMR-peptide fluorescence polarization, 1 h. AID 504414. inhibition, % at 20 µM;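 active means highest replicate inhibition of at least 40%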;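 further: plate controls were DMSO neutral control wells for no effect and unlabeled competitor peptide control wells for full effect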
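material = purified tagged CAL PDZ domain construct (CerCALP) | buffer or medium = sodium phosphate/NaCl buffer pH 7.4 with TCEP, IgG, Thesit | reagent = TMR-labelled reporter peptide T*-PRC34 bound in PDZ groove | incubation = 1 h room-temperature incubation prior to read | measured by = fluorescence polarization (mP) | evaluation = percent inhibition from loss of millipolarization | control set = unlabelled peptide and DMSO controls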
DYRK1A inh – Dyrk1A (rat) kinase inhibition | ADP-Glo luminescence, NFATc1 peptide | inhibition, % at 12.5 µM | actives 0.43% (n = 310,000) | AID 504441; in the data active means inhibition above about 50%;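 further: plate controls were vehicle with enzyme for no effect and no enzyme for full effect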
ARNT-TACC3 inh – disruptors of human ARNT/TACC3 interaction | Q9Y6A5 | actives 0.66% (n = 390,000) | AID 623870 | inhibition, % at 9.99 µM | AlphaScreen His-ARNT PAS-B/GST-TACC3 binding, luminescence; TACC3 fragment carries E629A point mutation;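 active means mean inhibition of replicates at least 50% and at least half of replicates each reaching 50%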;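 further: 0% = complete ARNT plus TACC3 wells and 100% = ARNT alone without TACC3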
Active calls of the source: *; x = no result shown.

SMILES	CAL PDZ FP-1	CAL PDZ FP-2	DYRK1A inh	ARNT-TACC3 inh
C[C@H](CO)N1C[C@H](C)[C@H](CN(C)C(=O)CN(C)C)Oc2cc(C3=CCCCC3)ccc2S1(=O)=O	x	x	x	-5
C[C@@H]1CN([C@H](C)CO)C(=O)c2cc(C#Cc3ccccc3)cnc2O[C@H]1CN(C)C(=O)CCN1CCCCC1	x	x	x	8
NC(=O)c1c(NC(=O)c2ccccc2F)sc2c1CCCC2	77*	2	-4	2
CCN(CC)C(=O)Nc1ccc(C(=O)OC)cc1	-7	-2	-5	3
O=C(Nc1ccc(F)cc1)N[C@H]1CC[C@H](CCn2cc(-c3ccc(F)cc3)nn2)O[C@H]1CO	x	x	x	-36
c1ccc2c(c1)CC1(CCCC1)N=C2N1CCOCC1	68*	0	8	-4
CCOC(=O)c1ccc(NC(=S)NNC(=O)c2cc(-c3cccnc3)nc3ccccc23)cc1	49*	-2	18	10
O=S(=O)(/N=C(/c1ccccc1)N1CCOCC1)c1ccc(Br)cc1	37*	-2	-1	-3
O=C(Nc1ccc(F)cc1)c1nc[nH]c1C(=O)Nc1ccccc1[N+](=O)[O-]	-3	0	-3	-3
COc1ccc(CN(C)C[C@@H]2Oc3ccc(NC(=O)NC(C)C)cc3CC(=O)N([C@@H](C)CO)C[C@H]2C)cc1	x	x	x	-4
O=C(CCCN1C(=O)/C(=C/c2ccccc2)SC1=S)Nc1ccccc1O	-3	-1	8	20
O=C(N[C@@H]1C=C[C@H](CC(=O)N2CCOCC2)O[C@H]1CO)c1cccc(F)c1	x	x	x	-1
C[C@@H]1CN([C@H](C)CO)C(=O)c2cc(NC(=O)c3ccccc3)ccc2O[C@@H](C)CCCCO[C@@H]1CN(C)S(=O)(=O)c1ccc(Cl)cc1	x	x	x	7
CCC(C)(C(=O)NC1CCCC1)N(C(=O)CC1NC(=O)NC1=O)c1ccc(C)cc1 (configuration not stated)	60*	0	3	0
NCC[C@@H]1CC[C@H](NC(=O)Nc2ccc(F)cc2)[C@H](CO)O1	x	x	x	-6
Nn1cnnc1N/N=C/c1cc(Br)cc(Br)c1O	1	-1	-5	49*
O=S(=O)(NCCC(c1ccc(F)cc1)c1ccco1)c1ccccc1 (configuration not stated)	0	-3	-6	-4
CCc1ccc(CN(C)C(C)C(=O)NCc2ccccc2)cc1 (configuration not stated)	51*	x	-1	3
c1ccc(-c2cn(C[C@H]3CC[C@@H]([C@@H]4CC[C@H](Cn5cc(-c6ccccc6)nn5)O4)O3)nn2)cc1	-6	-4	-3	-9
CC(=O)N1[C@H](CO)[C@H](c2ccc(C3=CCCC3)cc2)[C@H]1CNC(=O)CN(C)C	x	x	x	-3
CCSC1=N/C(=C\c2ccccc2)C(=O)N1	61*	0	28	-2
CCOc1cccc(/C=N/NC(=O)c2cc(C3CC3)[nH]n2)c1O	-3	-4	29	71*
COc1cc2c(cc1OC)-c1cc(Nc3ccc(C)cc3)nc(=O)n1CC2	-9	-3	-2	21
COc1cccc(/C=N/NC(=O)Cn2nc(C)c([N+](=O)[O-])c2C)c1O	0	-2	6	65*
C#CCN1[C@@H]2CCN(C2)c2cc(Br)ccc2S1(=O)=O	51*	0	6	-22
SMILES	CAL PDZ FP-1	CAL PDZ FP-2	DYRK1A inh	ARNT-TACC3 inh
COc1cc(/C=N/Nc2nncn2/N=C/c2ccc(O)c(OC)c2)ccc1O	2	1	30	51*
C[C@@H]1CCCCO[C@H](CN(C)C(=O)CCCN(C)C)[C@@H](C)CN([C@H](C)CO)C(=O)c2cc(NS(=O)(=O)c3cccs3)ccc2O1	x	x	x	-7
Cc1c(N=NC2=C(O)CCCC2=O)c(=O)n(-c2ccccc2)n1C	-2	0	1	63*
O=C([C@@H]1[C@@H](CO)[C@@H]2Cn3c(ccc(C4=CCCC4)c3=O)[C@@H]2N1Cc1nccs1)N1CCOCC1	x	x	x	6
C/C(=N\NC(=O)CC#N)c1cc2ccccc2oc1=O	0	0	x	21*
COc1ccccc1CNC(=O)C[C@H]1C[C@H]2c3cc(NC(=O)Cc4ccncc4)ccc3O[C@H]2[C@@H](CO)O1	x	x	x	5
O=S(=O)(Nc1ccc2cn[nH]c2c1)c1ccc(C(F)(F)F)cc1	-1	-1	-1	-6
O=C(NC1CCCCC1)c1ccc([N+](=O)[O-])cc1	92*	0	1	-4
Cc1c(C(=O)N2CCCCC2)c(S(=O)(=O)NCc2ccccc2Cl)c(C)n1C	38*	-2	4	-1
C=CC(=O)NCc1ccc(-c2csnn2)cc1	57*	1	x	-10
COc1cc2c(cc1OC)CN(C(=O)[C@@H]1[C@H]3C(=O)O[C@H](c4ccccc4)[C@H](c4ccccc4)N3[C@H](c3ccc(OCCO)cc3)[C@@]13C(=O)Nc1ccc(C#CC4(O)CCCCCC4)cc13)CC2	x	x	x	-4
C[C@H]1CCCCO[C@@H](CN(C)Cc2ccc3c(c2)OCO3)[C@@H](C)CN([C@@H](C)CO)C(=O)c2cc(N(C)C)ccc2O1	x	x	x	8
Cc1ccc(C2CC(c3cccs3)=NN2C(=O)CCl)cc1 (configuration not stated)	91*	x	2	12
Cc1ccc(NC(=S)N(CCCN2CCCC2)Cc2cccn2Cc2ccc(Cl)cc2)cc1C	79*	-2	-6	1
O=C(NCc1ccccn1)c1ccc(Cl)c(S(=O)(=O)N2CCCCCC2)c1	-4	-1	-3	46*
CN(C)c1ccc(C=c2c3ccccc3n3c2cc(-c2ccccc2)[n+]3C)cc1	-14	24	x	28
COc1ccc2nc3cc(Cl)ccc3c(C#N)c2c1	-9	-1	1	-3
O=C(Nc1ccc2c(c1)OCO2)c1cc(-c2cccnc2)nc2ccccc12	40*	0	6	2
Cc1ccc(C)n1Cc1ccccc1Cl	x	-1	-3	21
CC(COc1ccccc1)OC(=O)Nc1ccccc1 (configuration not stated)	61*	31	0	-11
CCC(CC)NC(=O)COC(=O)c1ccc(OCC(=O)Nc2ccccc2OC)c(OC)c1	44*	1	x	-19
COc1cc(C2C(C#N)=C(N)Oc3n[nH]c(-c4ccncc4)c32)cc(OC)c1OC (configuration not stated)	0	-1	-5	x
CCN(CCO)c1nc(SC)nc2c1sc1nc(-c3ccco3)c3c(c12)CCC3	-5	-3	4	20
Cc1ccc2c(c1)C(c1ccccc1)N(C(=O)c1ccccc1[N+](=O)[O-])CC(=O)N2 (configuration not stated)	71*	0	4	-2
CC(=O)c1cccc(NS(=O)(=O)c2ccc(NC(=O)N3CCCCC3)cc2)c1	121*	-1	-6	-1
O=C(CNc1ccccc1F)N/N=C/C1CC=CCC1 (configuration not stated)	58*	-2	x	2
CC(=O)Nc1ccc(-c2cc(N)n(-c3ccccc3)n2)cc1	9	-1	3	4
N#Cc1nc(/C=C/c2ccccc2)oc1NCCCN1CCOCC1	36*	0	3	-15
O=C1CSC(=S)N1/N=C/c1c(F)cccc1F	-7	-2	-1	22

High-throughput results deposited in PubChem BioAssay by Broad Institute.
